From paper PMC2200097 (The Journal of Cell Biology, 1993)

Legend:
[1] = molecular target: peptide 300 (GGWSHW) (human)
[2] = molecular target: peptide 300 (GGWSHW) (human); assay: radioligand binding
melanoma cells = settings: murine lung colonization assay; ref Tuszynski et al., 1992; cited from earlier work
human plasma fibronectin = human plasma fibronectin (Homo sapiens, UniProt P02751); assay: Direct binding of [125I]fibronectin to immobilized peptides; settings: solid phase assay, labeled fibronectin
fibronectin = fibronectin (Homo sapiens, UniProt P02751); format: binding; settings: for IC50 for competition of [125I]fibronectin binding to peptide GGWSHW: irrelevant proteins as inhibitors; for Inhibition of fibronectin binding to immobilized peptide GGWSHW, in words: soluble peptide or protein as inhibitor
Method in brief: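 Wells were incubated 2 h at 25°C with [¹²⁵I]human plasma fibronectin (0.2 μg/ml final per methods; 0.5 μg/ml per legends) plus serial dilutions of soluble inhibitors. Wells were washed three times with DPBS, cut out and counted. Duplicates; percent of specific binding without inhibitor.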

peptide GGWSHW = peptide GGWSHW (Homo sapiens, UniProt P07996); format: binding; settings: detection with antibody 191; wells coated with 50 μg/ml GGWSHW
Method in brief: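 Peptide GGWSHW (50 μg/ml) was coated on microtiter wells and blocked with 1% BSA. Wells were incubated with graded concentrations of unlabeled intact fibronectin, the 30-kD proteolytic gelatin-binding domain or the 120-kD proteolytic cell-binding fragment. After washing, bound protein was detected sequentially with 5 μg/ml monoclonal antibody 191 and ¹²⁵I-goat anti-IgG, then counted. Values are mean ± SD of duplicates.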

[3] = molecular target: human plasma fibronectin (human); assay: radioligand binding

Chain of fibronectin (P02751 306-608 limits assumed): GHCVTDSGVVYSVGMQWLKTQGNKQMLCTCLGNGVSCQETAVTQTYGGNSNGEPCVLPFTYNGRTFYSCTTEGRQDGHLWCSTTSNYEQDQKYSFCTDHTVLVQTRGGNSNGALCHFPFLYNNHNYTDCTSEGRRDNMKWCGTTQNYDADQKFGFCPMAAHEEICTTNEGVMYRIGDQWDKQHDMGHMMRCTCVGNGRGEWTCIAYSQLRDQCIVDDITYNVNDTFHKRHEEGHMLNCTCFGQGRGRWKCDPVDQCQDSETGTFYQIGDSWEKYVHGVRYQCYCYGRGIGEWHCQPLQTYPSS
Chain of human plasma fibronectin (P02751 306-608 limits assumed): as above

30-kD proteolytic gelatin-binding domain of fibronectin (domain or fragment)
half saturation [1]: 15 µg/mL

40-kD recombinant fragment of fibronectin with the same amino terminus as the 28-kD fragment (domain or fragment)
fold less active as inhibitor than the 33-kD fragment [2]: 10 fold

CSTSCG
Inhibition of metastasis of melanoma cells, in words (melanoma cells): inhibit

CSVTCG
Inhibition of metastasis of melanoma cells, in words (melanoma cells): inhibit

DGWSPW (DGWCSPW) [compound 317]
Fibronectin binding to immobilized peptide, in words (human plasma fibronectin): inactive

GGWGPW [compound 318]
Fibronectin binding to immobilized peptide, in words (human plasma fibronectin): inactive

fetuin: irrelevant control protein [reference compound]
IC50 for competition of [125I]fibronectin binding to peptide GGWSHW (fibronectin): > 200 µg/mL

fibronectin
Inhibition of fibronectin binding to immobilized peptide GGWSHW, in words (fibronectin): competed
Half saturation of binding to immobilized peptide GGWSHW (peptide GGWSHW): 0.7 µg/mL

peptide 340 (AAWSHW)
IC50 [3]: > 300 µM

thrombospondin: human platelet thrombospondin, extracellular matrix glycoprotein
Inhibition of fibronectin binding to immobilized peptide GGWSHW, in words (fibronectin): competed

transferrin: irrelevant control protein [reference compound]
IC50 for competition of [125I]fibronectin binding to peptide GGWSHW (fibronectin): > 200 µg/mL

B1: peptide 256 (…) (peptide)
peptide: GGWSHWSPWSS
IC50 [3]: > 300 µM

B2: ovalbumin: irrelevant control protein (protein)
chain: MGSIGAASMEFCFDVFKELKVHHANENIFYCPIAIMSALAMVYLGAKDSTRTQINKVVRFDKLPGFGDSIEAQCGTSVNVHSSLRDILNQITKPNDVYSFSLASRLYAEERYPILPEYLQCVKELYRGGLEPINFQTAADQARELINSWVESQTNGIIRNVLQPSSVDSQTAMVLVNAIVFKGLWEKAFKDEDTQAMPFRVTEQESKPVQMMYQIGLFRVASMASEKMKILELPFASGTMSMLVLLPDEVSGLEQLESIINFEKLTEWTSSNVMEERKIKVYLPRMKMEEKYNLTSVLMAMGITDVFSSSANLSGISSAESLKISQAVHAAHAEINEAGREVVGSAEAGVDAASVSEEFRADHPFLFCIKHIATNAVLFFGRCVSP
IC50 for competition of [125I]fibronectin binding to peptide GGWSHW (fibronectin): > 200 µg/mL
